Reference: the RNAGym collection of RNA variant scans (doi:10.1002/anie.201605470)

B1: Osa-1-4 twister ribozyme (parent)
chain: CCGCCUAACACUGCCAAUGCCGGUCCCAAGCCCGGAUAAAAGUGGAGGGGGCGG

Variants of: B1
Experiment: self-cleavage, relative activity (ratio to wild type); higher = more cleavage; co-transcriptional
Summary of the method: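 A DNA template encoding a 54-nucleotide twister ribozyme from Oryza sativa was made so that each of the 48 positions downstream of the cleavage site carried 97 % wild-type base and 1 % of each other base. Transcription in vitro ran for 2 h at 37 °C, during which the ribozyme could cleave itself. Reverse transcription used a template-switching oligonucleotide, and the products were PCR-amplified and deep-sequenced. Each read was scored as cleaved or uncleaved by whether upstream sequence was present, and relative activity is the fraction cleaved normalised to wild type.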

First: CCGCCUUACACUGCGAAUGCCGGUCCCAAGCCCGGAUAAAAGUGGAGGGGGCGG [A7U C15G]
Second: CCGCCUUACACUGCUAAUGCCGGUCCCAAGCCCGGAUAAAAGUGGAGGGGGCGG [A7U C15U]
The self-cleavage of the first is higher: 0.11 for the first, 0.06 for the second.

CCGCCUUACACUGCAAAUGCCGGUCCCAAGCCCGGAUAAAAGUGGAGGGGGCGG [A7U C15A] and CCGCCUUACACUGCCAAUGCCGGUCCCAAGCCCGGAUAAAAGUAGAGGGGGCGG [A7U G44A] are the same in self-cleavage: 0.06 for the first, 0.06 for the second.

Compared with CCGCCUUACACUGCCAAUGCCGGUCCCAAGCCCGGAUAAAAGUCGAGGGGGCGG [A7U G44C], CCGCCUUACACUGCCAAUGCCGGUCCCAAGCCCGGAUAAAAGUUGAGGGGGCGG [A7U G44U] is higher in self-cleavage: 0.06 for the first, 0.09 for the second.

First: CCGCCUUACACUGCCAAUGCCGGUCCUAAGCCCGGAUAAAAGUGGAGGGGGCGG [A7U C27U]
Second: CCGCCUUACACUGCCAAUGCCGGUCCGAAGCCCGGAUAAAAGUGGAGGGGGCGG [A7U C27G]
The self-cleavage of the first is higher: 0.06 for the first, 0.04 for the second.

Compared with CCGCCUUACACUGCCAAUGCCGGUCCAAAGCCCGGAUAAAAGUGGAGGGGGCGG [A7U C27A], CCGCCUUACACUGCCAAUGCCGGUCCCAAGCCCGGAUAAAAGUGGAGGAGGCGG [A7U G49A] is lower in self-cleavage: 0.06 for the first, 0.04 for the second.

CCGCCUUACACUGCCAAUGCCGGUCCCAAGCCCGGAUAAAAGUGGAGGUGGCGG [A7U G49U] and CCGCCUUACACUGCCAAUGCCGGUCCCAAGCCCGGAUAAAAGUGGAGGCGGCGG [A7U G49C] are the same in self-cleavage: 0.03 for the first, 0.03 for the second.

Compared with CCGCCUGACACUGCCAAUGCCGGUCCCAAGCCCGGAUAAAAGGGGAGGGGGCGG [A7G U43G], CCGCCUGACACUGCCAAUGCCGGUCCCAAGCCCGGAUAAAAGCGGAGGGGGCGG [A7G U43C] is higher in self-cleavage: 0.11 for the first, 0.12 for the second.

First: CCGCCUUACACAGCCAAUGCCGGUCCCAAGCCCGGAUAAAAGUGGAGGGGGCGG [A7U U12A]
Second: CCGCCUUCCACUGCCAAUGCCGGUCCCAAGCCCGGAUAAAAGUGGAGGGGGCGG [A7U A8C]
The self-cleavage of the first is higher: 0.09 for the first, 0.02 for the second.

Compared with CCGCCUUGCACUGCCAAUGCCGGUCCCAAGCCCGGAUAAAAGUGGAGGGGGCGG [A7U A8G], CCGCCUUUCACUGCCAAUGCCGGUCCCAAGCCCGGAUAAAAGUGGAGGGGGCGG [A7U A8U] is lower in self-cleavage: 0.09 for the first, 0.07 for the second.

Going from CCGCCUUACAGUGCCAAUGCCGGUCCCAAGCCCGGAUAAAAGUGGAGGGGGCGG [A7U C11G] to CCGCCUUACAUUGCCAAUGCCGGUCCCAAGCCCGGAUAAAAGUGGAGGGGGCGG [A7U C11U], the self-cleavage falls from 0.06 to 0.05.

First: CCGCCUUACAAUGCCAAUGCCGGUCCCAAGCCCGGAUAAAAGUGGAGGGGGCGG [A7U C11A]
Second: CCGCCUUACACUGCCAAUGCCGGUCCCAAGCACGGAUAAAAGUGGAGGGGGCGG [A7U C32A]
The self-cleavage of the first is higher: 0.08 for the first, 0.03 for the second.

CCGCCUUACACUGCCAAUGCCGGUCCCAAGCGCGGAUAAAAGUGGAGGGGGCGG [A7U C32G] and CCGCCUUACACUGCCAAUGCCGGUCCCAAGCUCGGAUAAAAGUGGAGGGGGCGG [A7U C32U] are the same in self-cleavage: 0.04 for the first, 0.04 for the second.

First: CCGCCUUACACUGCCAAUGCCGGUCCCAAGCCCGGAUAAAACUGGAGGGGGCGG [A7U G42C]
Second: CCGCCUUACACUGCCAAUGCCGGUCCCAAGCCCGGAUAAAAAUGGAGGGGGCGG [A7U G42A]
The self-cleavage of the first is lower: 0.05 for the first, 0.09 for the second.

First: CCGCCUUACACUGCCAAUGCCGGUCCCAAGCCCGGAUAAAAUUGGAGGGGGCGG [A7U G42U]
Second: CCGCCUUACACUGCCAAUGCCGGUCACAAGCCCGGAUAAAAGUGGAGGGGGCGG [A7U C26A]
The self-cleavage of the first is higher: 0.03 for the first, 0.02 for the second.

Going from CCGCCUUACACUGCCAAUGCCGGUCUCAAGCCCGGAUAAAAGUGGAGGGGGCGG [A7U C26U] to CCGCCUUACACUGCCAAUGCCGGUCGCAAGCCCGGAUAAAAGUGGAGGGGGCGG [A7U C26G], the self-cleavage falls from 0.07 to 0.05.

Compared with CCGCCUUACACUGCCAAUGCCGGUCCCAAGCCCGGAUAAAAGUGGAGGGGGCGG [A7U], CCGCCUUACACUGCCAAUGCCGUUCCCAAGCCCGGAUAAAAGUGGAGGGGGCGG [A7U G23U] is lower in self-cleavage: 0.07 for the first, 0.03 for the second.

First: CCGCCUUACACUGCCAAUGCCGAUCCCAAGCCCGGAUAAAAGUGGAGGGGGCGG [A7U G23A]
Second: CCGCCUUACACUGCCAAUGCCGCUCCCAAGCCCGGAUAAAAGUGGAGGGGGCGG [A7U G23C]
The self-cleavage of the first is higher: 0.06 for the first, 0.03 for the second.

Compared with CCGCCUUACACUGCCAAUGCCGGUCCCAAGCCCGGAUAAAAGUGGAGGGGCCGG [A7U G51C], CCGCCUUACACUGCCAAUGCCGGUCCCAAGCCCGGAUAAAAGUGGAGGGGACGG [A7U G51A] is higher in self-cleavage: 0.03 for the first, 0.07 for the second.

CCGCCUUACACUGCCAAUGCCGGUCCCAAGCCCGGAUAAAAGUGGAGGGGUCGG [A7U G51U] and CCGCCUUACACUGCCAAUGCCGGUCCCAAGCCCGGAUAAAAGUGGAAGGGGCGG [A7U G47A] are the same in self-cleavage: 0.05 for the first, 0.05 for the second.

CCGCCUUACACUGCCAAUGCCGGUCCCAAGCCCGGAUAAAAGUGGACGGGGCGG [A7U G47C] and CCGCCUUACACUGCCAAUGCCGGUCCCAAGCCCGGAUAAAAGUGGAUGGGGCGG [A7U G47U] are the same in self-cleavage: 0.04 for the first, 0.04 for the second.

Going from CCGCCUUACACUGCCAAUGCCGGUUCCAAGCCCGGAUAAAAGUGGAGGGGGCGG [A7U C25U] to CCGCCUUACACUGCCAAUGCCGGUGCCAAGCCCGGAUAAAAGUGGAGGGGGCGG [A7U C25G], the self-cleavage falls from 0.2 to 0.08.

Compared with CCGCCUUACACUGCCAAUGCCGGUACCAAGCCCGGAUAAAAGUGGAGGGGGCGG [A7U C25A], CCGCCUUACACUGCCAAUGCCGGUCCCAAGCCCGGAUAAAAGUGGAGGGGGCGA [A7U G54A] is higher in self-cleavage: 0.03 for the first, 0.07 for the second.

Going from CCGCCUUACACUGCCAAUGCCGGUCCCAAGCCCGGAUAAAAGUGGAGGGGGCGU [A7U G54U] to CCGCCUUACACUGCCAAUGCCGGUCCCAAGCCCGGAUAAAAGUGGAGGGGGCGC [A7U G54C], the self-cleavage falls from 0.11 to 0.06.

Going from CCGCCUUACACUUCCAAUGCCGGUCCCAAGCCCGGAUAAAAGUGGAGGGGGCGG [A7U G13U] to CCGCCUUACACUCCCAAUGCCGGUCCCAAGCCCGGAUAAAAGUGGAGGGGGCGG [A7U G13C], the self-cleavage falls from 0.06 to 0.02.

Variant CCGCCUUACACUACCAAUGCCGGUCCCAAGCCCGGAUAAAAGUGGAGGGGGCGG [A7U G13A] has a self-cleavage of 0.04.
